Molecules are shown by their SMILES. Positions count from the first letter of the chain named. Active and inactive are the calls of the source. No cut-off for these calls is given here.

Assay [1] has as its system T1, Muscarinic acetylcholine receptor M1 (Homo sapiens), P11229 [E170K].
T1 sequence (whole entry): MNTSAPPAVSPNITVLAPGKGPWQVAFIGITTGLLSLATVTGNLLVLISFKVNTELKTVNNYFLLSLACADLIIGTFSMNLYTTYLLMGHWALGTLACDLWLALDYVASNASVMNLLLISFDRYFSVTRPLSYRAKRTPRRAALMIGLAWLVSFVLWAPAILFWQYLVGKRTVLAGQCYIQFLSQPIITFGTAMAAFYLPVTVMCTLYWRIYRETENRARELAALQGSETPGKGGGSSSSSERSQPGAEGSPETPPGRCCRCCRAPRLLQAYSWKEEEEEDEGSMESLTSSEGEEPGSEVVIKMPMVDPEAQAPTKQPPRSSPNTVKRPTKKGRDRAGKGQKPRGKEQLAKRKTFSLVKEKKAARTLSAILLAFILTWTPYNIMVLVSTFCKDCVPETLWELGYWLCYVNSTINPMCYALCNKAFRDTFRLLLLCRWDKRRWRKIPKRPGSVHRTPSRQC
Kind of assay: Agonist activity at human M1 receptor E170K mutant expressed in A9 L cells assessed as stimulation of phosphoinositide hydrolysis relative to carbachol. The format is functional, cell-based. The settings on record: L929. The method in brief: (§1)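 A9 L cells stably expressing the receptor, seeded 24 h, labelled overnight with 10 µCi/mL [3H]inositol in inositol-free DMEM; ligands in HBSS with 10 mM LiCl, 20 mM HEPES, 37 °C, 1 h; formic acid extraction, inositol phosphates counted by SPA beads.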

Assay [2] addresses T2, Muscarinic acetylcholine receptor M1/M5 chimeric protein (Homo sapiens) (UniProt P11229+P08912). As to the kind of experiment: Agonist activity at human M1/M5(o2) chimeric receptor expressed in A9 L cells assessed as stimulation of phosphoinositide hydrolysis relative to carbachol. Particulars: L929. Format: functional, cell-based. The method in brief:
as §1

The target in assay [3] is T3, Muscarinic acetylcholine receptor M1 (Homo sapiens) (UniProt P11229).
T3 sequence (whole entry): T1 sequence (whole entry) with K170E
As to the kind of experiment: Agonist activity at human M1 receptor expressed in A9 L cells assessed as stimulation of phosphoinositide hydrolysis relative to carbachol. The format is functional, cell-based. The settings on record: L929. The method in brief:
as §1

Assay [4] deals with T2, Muscarinic acetylcholine receptor M1/M5 chimeric protein (Homo sapiens). As to the kind of experiment: Agonist activity at human M1/M5(o2o3) chimeric receptor expressed in A9 L cells assessed as stimulation of phosphoinositide hydrolysis relative to carbachol. The format is functional, cell-based. The settings on record: L929. The method in brief: as §1
For assay [5] the target is unchanged. Kind of assay: Agonist activity at human M1/M5(o3) chimeric receptor expressed in A9 L cells assessed as stimulation of phosphoinositide hydrolysis relative to carbachol. The format is functional, cell-based. Particulars: L929. A digest of the protocol: as §1
Assay [6] relates to T4, Muscarinic acetylcholine receptor M1 (Homo sapiens), P11229 [Q185E].
T4 sequence (whole entry): T1 sequence (whole entry) with K170E, Q185E
Kind of assay: Agonist activity at human M1 receptor Q185E mutant expressed in A9 L cells assessed as stimulation of phosphoinositide hydrolysis relative to carbachol. The format is functional, cell-based. Particulars: L929. The method in brief: as §1

The target in assay [7] is T5, Muscarinic acetylcholine receptor M2 (Homo sapiens) (UniProt P08172).
T5 sequence (whole entry): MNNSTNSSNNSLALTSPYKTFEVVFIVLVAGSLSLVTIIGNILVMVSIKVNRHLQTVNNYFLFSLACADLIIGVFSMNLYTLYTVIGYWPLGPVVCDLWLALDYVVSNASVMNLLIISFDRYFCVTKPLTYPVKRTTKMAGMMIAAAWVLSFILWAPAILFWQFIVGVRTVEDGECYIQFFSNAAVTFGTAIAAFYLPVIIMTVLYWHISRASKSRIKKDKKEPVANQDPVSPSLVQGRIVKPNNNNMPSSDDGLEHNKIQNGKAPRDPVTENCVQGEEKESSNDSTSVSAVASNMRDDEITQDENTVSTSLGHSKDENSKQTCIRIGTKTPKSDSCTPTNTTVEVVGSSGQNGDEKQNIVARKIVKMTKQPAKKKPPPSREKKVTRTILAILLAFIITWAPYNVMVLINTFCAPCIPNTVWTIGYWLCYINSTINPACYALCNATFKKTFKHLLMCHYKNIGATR
Kind of assay: Activity at human M2 receptor assessed as inhibition of forskolin-stimulated cAMP accumulation relative to carbachol. Format: functional. (Changes in cAMP serve as a functional read-out for many G protein-coupled receptors.)

The target in assay [8] is T6, Muscarinic acetylcholine receptor M5 (Homo sapiens) (UniProt P08912).
T6 sequence (whole entry): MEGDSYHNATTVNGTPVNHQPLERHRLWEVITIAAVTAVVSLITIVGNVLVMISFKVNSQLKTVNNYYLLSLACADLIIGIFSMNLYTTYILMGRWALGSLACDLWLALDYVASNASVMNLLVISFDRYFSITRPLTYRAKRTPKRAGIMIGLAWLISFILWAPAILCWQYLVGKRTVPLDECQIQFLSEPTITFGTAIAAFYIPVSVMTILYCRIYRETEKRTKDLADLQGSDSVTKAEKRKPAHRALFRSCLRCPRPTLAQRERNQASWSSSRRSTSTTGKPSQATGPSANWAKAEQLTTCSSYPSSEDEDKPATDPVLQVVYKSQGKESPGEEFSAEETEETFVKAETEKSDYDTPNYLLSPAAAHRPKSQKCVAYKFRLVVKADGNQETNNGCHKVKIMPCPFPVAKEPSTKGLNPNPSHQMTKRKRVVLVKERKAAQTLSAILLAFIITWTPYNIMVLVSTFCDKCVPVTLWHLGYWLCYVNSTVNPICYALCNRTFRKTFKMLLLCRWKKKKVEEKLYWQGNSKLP
As to the kind of experiment: Agonist activity at human M5 receptor expressed in A9 L cells assessed as stimulation of phosphoinositide hydrolysis relative to carbachol. Format: functional, cell-based. The settings on record: L929. The method in brief:
as §1

T2 sequence (P11229 whole entry, looked up, change not shown, one chain of several): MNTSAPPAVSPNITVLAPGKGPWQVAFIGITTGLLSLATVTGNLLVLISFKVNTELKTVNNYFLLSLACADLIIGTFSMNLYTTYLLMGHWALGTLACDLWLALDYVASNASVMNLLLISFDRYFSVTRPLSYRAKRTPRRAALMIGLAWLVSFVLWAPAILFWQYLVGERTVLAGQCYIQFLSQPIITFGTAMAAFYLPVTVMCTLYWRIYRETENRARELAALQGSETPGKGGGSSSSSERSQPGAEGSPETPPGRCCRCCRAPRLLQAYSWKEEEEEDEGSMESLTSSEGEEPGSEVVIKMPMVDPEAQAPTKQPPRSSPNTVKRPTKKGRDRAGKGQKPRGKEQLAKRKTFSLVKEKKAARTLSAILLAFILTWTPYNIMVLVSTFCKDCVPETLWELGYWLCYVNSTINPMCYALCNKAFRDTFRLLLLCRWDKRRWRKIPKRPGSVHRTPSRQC

Turning to `COc1nsnc1OCCOCCOCCOCCOc1nsnc1C1=CCCN(C)C1`, the Smax in assay [1] worked out at 27%; in assay [2], 20%; in assay [3] it was 47%; in assay [4] it was 5.3%; in assay [5], 9.7%; in assay [6], 14%. Further, the Imax in assay [7] was determined as 120%. The result in assay [8] was inactive.
On to `CCCCCCOc1nsnc1C1=CCCN(C)C1` [XANOMELINE], for which the Smax in assay [1] turned out to be 31%; in assay [2] it was 75%; in assay [3] it was 71%; in assay [4] it was 20%; in assay [5] it was 21%; in assay [6], 86%. Also, in assay [8], the Smax turned out to be 43%. For the same compound, the outcome in assay [7] was inactive.
